Measurements: PMC3055594 (Glycobiology, 2010)
Read-outs that look alike come from different tables or passages of the source.

Assays:
Mt-PrsA [1] = target: T1, Mt-PrsA (Mycobacterium tuberculosis, UniProt P9WKE3); test: Continuous enzyme-coupled spectrophotometric assay of Mt-PrsA; format: biochemical
T1 sequence (P9WKE3 1-326): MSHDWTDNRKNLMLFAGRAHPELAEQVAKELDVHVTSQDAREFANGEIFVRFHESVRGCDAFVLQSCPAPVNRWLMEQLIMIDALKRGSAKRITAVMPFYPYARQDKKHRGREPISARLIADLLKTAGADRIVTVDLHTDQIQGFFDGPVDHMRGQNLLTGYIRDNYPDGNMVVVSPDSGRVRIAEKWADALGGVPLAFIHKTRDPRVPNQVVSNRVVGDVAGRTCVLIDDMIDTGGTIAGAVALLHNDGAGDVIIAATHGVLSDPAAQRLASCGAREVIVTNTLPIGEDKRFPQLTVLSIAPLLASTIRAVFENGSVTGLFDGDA

Mt-PrsA [2] = target: T1, Mt-PrsA; conditions: 5 mM ligand
How it was run: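 Recombinant Mt-PrsA was purified by Ni2+-NTA with a 250 mM imidazole step to ~98% purity, then dialyzed into 50 mM KH2PO4 (pH 7.9), 300 mM NaCl, 1 mM DTT. Sedimentation velocity was run with absorbance optics using no ligand or 5 mM R5P, ATP or ADP. The read-out was the molar mass distribution c(M) against apparent molecular weight.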

Mt-PrsA [3] = target: T1, Mt-PrsA; test: Intrinsic tryptophan fluorescence; format: binding
How it was run: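 Excitation was at 292 nm; emission spectra were taken at 300–400 nm 5 min after each ligand aliquot. ΔFemission at 335 nm was plotted against [L] and fitted for Kd and Hill n. R5P was titrated with or without 5 mM AMPPNP, and AMPPNP with or without 5 mM R5P.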

[4] = system: arabinofuranosyltransferases EmbA, EmbB, EmbC and AftB; format: biochemical, Mycobacterium smegmatis; conditions: EMB 100 µg/mL; ADP 2 mM
Mt-PrsA [5] = target: T1, Mt-PrsA; format: biochemical; conditions: 2 mM final concentration, 37°C
[6] = read-out: Kd (ITF), ligand alone, 70 µM Mt-PrsA

Compound: Nc1ncnc2c1ncn2[C@@H]1O[C@H](COP(=O)(O)OP(=O)(O)OP(=O)(O)O)[C@@H](O)[C@H]1O [ATP]
- apparent Hill coefficient (n), kinetics (Mt-PrsA [1]; increasing [ATP], saturating R5P, 50 mM Pi): 1.68
- Vmax for ATP (Mt-PrsA [1]; saturating R5P, 50 mM Pi): 601 µmol⁻¹ min⁻¹ mg⁻¹
- S0.5 for ATP (Mt-PrsA [1]; saturating R5P, 50 mM Pi, Eq. (4)): 62.65 µM
- c(M) peak position (Mt-PrsA [2]): ~70,000 Da
- effect on oligomeric state of Mt-PrsA, c(M) distribution (Mt-PrsA [2]): reduction in the intensity of the hexameric species
- Hill coefficient (n) of binding (ITF) (Mt-PrsA [3]; ligand alone): ~4
- Kd (Mt-PrsA [3]; [6]): 28.3 µM

Compound: O=P(O)(O)O [Pi, inorganic phosphate]
- concentration required for full enzyme activation (Mt-PrsA [1]): 50 mM

Compound: Nc1ncnc2c1ncn2[C@@H]1O[C@H](COP(=O)(O)OP(=O)(O)O)[C@@H](O)[C@H]1O [ADP]
- effect on AraT-dependent product formation [4]: inhibition of any AraT-dependent product formation
- Ki (Mt-PrsA [1]; read-out: Ki against increasing [ATP], saturating [R5P], Eq. (6)): 522 µM
- effect on oligomeric state of Mt-PrsA, c(M) distribution (Mt-PrsA [2]): shifted toward an increase in the hexameric state
- Hill coefficient (n) of binding (ITF) (Mt-PrsA [3]; ligand alone): 2
- Kd (Mt-PrsA [3]; [6]): 513 µM
- effect on Mt-PrsA activity / p[14C]Rpp formation (Mt-PrsA [5]): strongly inhibited

Compound: CC[C@@H](CO)NCCN[C@@H](CC)CO [EMB, ethambutol]
- effect on AraT-dependent product formation [4]: loss of the upper band with only the lower band remaining

Compound: [Ca+2].[Cl-].[Cl-] [CaCl2]
- effect on Mt-PrsA activity / p[14C]Rpp formation (Mt-PrsA [5]): loss of Mt-PrsA activity

Compound: Nc1ncnc2c1ncn2C1OC(COP(=O)(O)OP(=O)(O)NP(=O)(O)O)C(O)C1O (stereo not drawn) [AMPPNP, 5'-adenylyl-β,γ-imidodiphosphate]
- Hill coefficient (n) for AMPPNP in the presence of R5P (Mt-PrsA [3]; 5 mM R5P): 5
- Hill coefficient (n) of binding (ITF) (Mt-PrsA [3]; ligand alone): ~4
- Kd (Mt-PrsA [3]; [6]): 31 µM
- Kd (Mt-PrsA [3]; read-out: Kd for AMPPNP in the presence of R5P, 5 mM R5P): 28.2 µM

Compound: O=C[C@H](O)[C@H](O)[C@H](O)COP(=O)(O)O [R5P, ribose-5-phosphate]
- Km (Mt-PrsA [1]; read-out: Km for R5P, saturating ATP, 50 mM Pi, Eq. (2)): 8.2 µM
- Vmax (increasing R5P) (Mt-PrsA [1]; saturating ATP, 50 mM Pi): 530 µmol⁻¹ min⁻¹ mg⁻¹
- effect on oligomeric state of Mt-PrsA, c(M) distribution (Mt-PrsA [2]): no apparent change in the equilibrium or oligomeric state
- Kd (Mt-PrsA [3]; Kd (ITF), ligand alone, 70 µM Mt-PrsA): 24.8 µM
- Kd (Mt-PrsA [3]; apparent Kd for R5P in the presence of AMPPNP, 5 mM AMPPNP): 21.4 µM
